Laboratory results taken from ChEMBL document CHEMBL4052705, “Synthesis and biological evaluation of 2-methyl-1H-benzimidazole-5-carbohydrazides derivatives as modifiers of redox homeostasis of Trypanosoma cruzi” (Bioorg Med Chem Lett, 2017).
Active and inactive are the calls of the source. No cut-off for these calls is given here.

Key:
[1] = test system: Trypanosoma cruzi; test: Antitrypanosomal activity against Trypanosoma cruzi Queretaro epimastigotes assessed as reduction in parasite viability incubated for 24 hrs by Neubauer hematocytometery; assay type: functional
Outline: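 T. cruzi Queretaro-strain epimastigotes were exposed to the compounds and parasite growth was measured. IC50 was taken as the concentration that inhibits parasite growth by 50%.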

[2] = Cytotoxicity against mouse J774 cells incubated for 24 hrs by resazurin dye based fluorescence assay; assay type: cell-based
Outline: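 J774 mouse macrophage cell line was exposed to the compounds, and cytotoxicity was read as resazurin reduction using a previously described method with modifications. The read-out gave CC50.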

[3] = Selectivity index, ratio of CC50 for cytotoxicity against mouse J774 cells to IC50 for antitrypanosomal activity against Trypanosoma cruzi Queretaro epimastigotes; assay type: toxicity, cell-based; conditions: read-out: Ratio CC50/IC50
Outline: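 Selectivity index was calculated as CC50 in J774 mouse macrophages (resazurin reduction) divided by IC50 for growth inhibition of Queretaro-strain epimastigotes.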

[4] = test system: Trypanosoma cruzi; test: Induction of changes in cellular redox balance in Trypanosoma cruzi Queretaro epimastigotes assessed as increase in cysteine level incubated for 24 hrs by HPLC and UV-Vis spectrophotometry; assay type: functional
[5] = test system: Trypanosoma cruzi; test: Induction of changes in cellular redox balance in Trypanosoma cruzi Queretaro epimastigotes assessed as increase in GSH level incubated for 24 hrs by HPLC and UV-Vis spectrophotometry; assay type: functional
[6] = test system: Trypanosoma cruzi; test: Induction of changes in cellular redox balance in Trypanosoma cruzi Queretaro epimastigotes assessed as increase in T(SH)2 level at 5 to 20 uM incubated for 24 hrs by HPLC and UV-Vis spectrophotometry; assay type: functional

Structure (SMILES) | IC50 [1] [µM] | selectivity ratio [3] | further results
Cc1nc2cc(C(=O)O)ccc2[nH]1 | 226 | 1.2 | CC50 at 24 h [2]: 264 µM
COc1cc(/C=N/NC(=O)c2ccc3[nH]c(C)nc3c2)cc(OC)c1OC | > 500 | – | –
COc1ccc(/C=N/NC(=O)c2ccc3[nH]c(C)nc3c2)cc1OC | > 500 | – | –
COc1cc(/C=C/C=N/NC(=O)c2ccc3[nH]c(C)nc3c2)ccc1O | 8 | 20.1 | CC50 at 24 h [2]: 161 µM; Activity [4]: Dose-dependent effect; Activity [5]: Dose-dependent effect; Activity [6]: Active
Cc1nc2cc(C(=O)N/N=C/c3ccccc3)ccc2[nH]1 | 280 | – | –
COc1ccc(/C=N/NC(=O)c2ccc3[nH]c(C)nc3c2)c(OC)c1OC | > 500 | – | –
Cc1nc2cc(C(=O)N/N=C/c3ccc4c(c3)OCCO4)ccc2[nH]1 | > 500 | – | –
Cc1nc2cc(C(=O)N/N=C/c3ccc([N+](=O)[O-])o3)ccc2[nH]1 | 434 | – | –
COc1ccc(/C=N/NC(=O)c2ccc3[nH]c(C)nc3c2)cc1 | 320 | – | –
Cc1nc2cc(C(=O)N/N=C/c3cc(O)ccc3O)ccc2[nH]1 | > 500 | – | –
Cc1nc2cc(C(=O)N/N=C/c3ccc(O)c(O)c3)ccc2[nH]1 | 380 | – | –
COc1cc(/C=N/NC(=O)c2ccc3[nH]c(C)nc3c2)ccc1O | 3 | 53.5 | CC50 at 24 h [2]: 161 µM; Activity [4]: Dose-dependent effect; Activity [5]: Dose-dependent effect; Activity [6]: inactive
O=C(Cn1ccnc1[N+](=O)[O-])NCc1ccccc1 [BENZNIDAZOLE] | 7.5 | – | –
Cc1nc2cc(C(=O)N/N=C/c3ccc(O)cc3)ccc2[nH]1 | > 500 | – | –
CC1CS(=O)(=O)CCN1/N=C/c1ccc([N+](=O)[O-])o1 (stereo not given) [NIFURTIMOX] | – | 36.5 | –
Cc1nc2cc(C(=O)NN)ccc2[nH]1 | 393 | 0.6 | CC50 at 24 h [2]: 233 µM
